≈ marks a conversion by molar mass, not a printed value.
Legend:
[1] = Cytotoxicity against human MT4 cells assessed as reduction in cell viability incubated for 5 days by MTT assay; assay type: cell-based; conditions: time 5 day
Outline: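 Mock-infected MT-4 cells at 6 × 10^5 cells/mL were given serial 5-fold compound dilutions in triplicate wells alongside the infected series. After 5 days viability was read by MTT at 540 and 690 nm, using the median of three wells.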

[2] = physchem; conditions: water, pH 7.4
[3] = test system: reverse transcriptase Y181C mutant (HIV-1); assay: Inhibition of reverse transcriptase Y181C mutant in HIV-1 infected in human MT4 cells assessed as reduction in virus-induced cytopathic effect incubated for 5 days by MTT assay; conditions: Human immunodeficiency virus 1, MT4, 120 h
[4] = Solubility in water at pH 7 at 0.1 to 10 mg
[5] = physchem; conditions: water, pH 2
[6] = Selectivity index, ratio of CC50 for human MT4 cells to EC50 for antiviral activity against HIV IIIB; assay type: toxicity; conditions: read-out: Ratio CC50/EC50
Outline: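 SI is computed as CC50/EC50. […] Both used serial 5-fold dilutions in triplicate and were read by MTT after 5 days, taking the median absorbance of three wells.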

[7] = target: Human immunodeficiency virus type 1 reverse transcriptase (Human immunodeficiency virus 1, UniProt Q72547); assay: Inhibition of HIV-1 reverse transcriptase assessed as inhibition of biotin-dUTP incorporation into wild type RT measured after 1 hr by ELISA
[8] = Inhibition of reverse transcriptase RES056 mutant in HIV-1 infected in human MT4 cells assessed as reduction in virus-induced cytopathic effect incubated for 5 days by MTT assay; assay type: cell-based; conditions: Human immunodeficiency virus 1, MT4, 120 h
Outline: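 MT-4 cells were spun down, resuspended at 6 × 10^5 cells/mL and infected with 100–300 CCID50 of mutant HIV-1 (RES056 = K103N + Y181C). Serial 5-fold compound dilutions were tested in triplicate wells alongside mock-infected wells. After 5 days, viability was read by MTT at 540 and 690 nm using the median of three wells.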

[9] = test system: Human immunodeficiency virus 1; assay: Antiviral activity against HIV-1 3B infected in human MT4 cells assessed as reduction in virus-induced cytopathic effect incubated for 5 days by MTT assay; assay type: functional, organism-based; conditions: Human immunodeficiency virus 1, 3B, MT4, 120 h
Outline: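 MT-4 cells resuspended at 6 × 10^5 cells/mL were infected with HIV-1 stock at 100–300 CCID50. Compounds were tested in serial 5-fold dilutions in triplicate wells. Viability was read by MTT after 5 days at 540 and 690 nm, using the median of three wells.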

Work on `Cc1cc(/C=C/C#N)cc(C)c1Oc1nc(Nc2ccc(CN3CCN(S(N)(=O)=O)CC3)cc2)nc2ccsc12` yielded a CC50 at 120 h [1] of 145 µM, a solubility [2] of 39.5 µg/mL (≈ 68.6 µM) and an EC50 [3] of 0.154 µM. The solubility [4] was 49.7 µg/mL (≈ 86.3 µM), the solubility [5] was 73.1 µg/mL (≈ 127 µM) and the selectivity ratio [6] was 19000. The IC50 [7] was 961 nM, the EC50 [8] was 1.91 µM and the EC50 [9] was 7 nM.

With `Cc1cc(/C=C/C#N)cc(C)c1Oc1nc(Nc2ccc(N3CCN(S(C)(=O)=O)CC3)cc2)nc2ccsc12` the CC50 at 120 h [1] was 11.5 µM, the EC50 [3] was 4.53 µM and the selectivity ratio [6] was 428. It also gave an IC50 [7] of 211 nM, an EC50 [8] greater than 11.5 µM and an EC50 [9] of 27 nM.

Compound `Cc1cc(/C=C/C#N)cc(C)c1Oc1nc(Nc2ccc(CN3CCN(S(N)(=O)=O)CC3)cc2)nc2sccc12` has a CC50 at 120 h [1] greater than 218 µM, a solubility [2] of 38.9 µg/mL (≈ 67.6 µM) and an EC50 [3] of 0.045 µM. It also gave a solubility [4] of 49.3 µg/mL (≈ 85.6 µM), a solubility [5] of 64.9 µg/mL (≈ 113 µM) and a selectivity ratio [6] greater than 26900. For the same compound, the IC50 [7] was 299 nM, the EC50 [8] was 1.38 µM and the EC50 [9] was 8 nM.

In the case of `Cc1cc(/C=C/C#N)cc(C)c1Oc1nc(Nc2ccc(N3CCCC(N)C3)cc2)nc2sccc12` (stereo not given), the CC50 at 120 h [1] is reported as 4.61 µM, the selectivity ratio [6] is reported as 10 and the IC50 [7] is reported as 956 nM. For the same compound, the EC50 [9] was 461 nM.

Compound `Cc1cc(/C=C/C#N)cc(C)c1Oc1nc(Nc2ccc(N3CCN(S(N)(=O)=O)CC3)cc2)nc2ccsc12` has a CC50 at 120 h [1] greater than 223 µM, an EC50 [3] of 2.25 µM and a selectivity ratio [6] greater than 8310. The IC50 [7] was 214 nM, the EC50 [8] was greater than 223 µM and the EC50 [9] was 27 nM.

Work on `Cc1cc(/C=C/C#N)cc(C)c1Oc1nc(Nc2ccc(N3CCCC(NS(C)(=O)=O)C3)cc2)nc2sccc12` (stereo not given) yielded a CC50 at 120 h [1] of 112 µM, an EC50 [3] of 14 µM and a selectivity ratio [6] of 78. It also gave an IC50 [7] of 1020 nM, an EC50 [8] of 16.5 µM and an EC50 [9] of 1430 nM.

Compound `Cc1cc(/C=C/C#N)cc(C)c1Oc1nc(Nc2ccc(N3CCN(S(C)(=O)=O)CC3)cc2)nc2sccc12` has a CC50 at 120 h [1] greater than 222 µM, an EC50 [3] of 42.7 µM and a selectivity ratio [6] greater than 1300. For the same compound, the IC50 [7] was 239 nM, the EC50 [8] was 175 µM and the EC50 [9] was 172 nM.

With `Cc1cc(/C=C/C#N)cc(C)c1Oc1nc(Nc2ccc(N3CCCC(NS(N)(=O)=O)C3)cc2)nc2ccsc12` (stereo not given) the CC50 at 120 h [1] was greater than 218 µM, the EC50 [3] was 3.64 µM and the selectivity ratio [6] was greater than 3630. For the same compound, the IC50 [7] was 2410 nM, the EC50 [8] was greater than 218 µM and the EC50 [9] was 59 nM.

Work on `Cc1cc(/C=C/C#N)cc(C)c1Oc1nc(Nc2ccc(CN3CCN(S(C)(=O)=O)CC3)cc2)nc2ccsc12` yielded a CC50 at 120 h [1] of 20.7 µM, an EC50 [3] of 5.64 µM and a selectivity ratio [6] of 53. For the same compound, the IC50 [7] was 139 nM, the EC50 [8] was greater than 20.7 µM and the EC50 [9] was 391 nM.

`Cc1cc(/C=C/C#N)cc(C)c1Oc1nc(Nc2ccc(CN3CCNCC3)cc2)nc2ccsc12` showed a CC50 at 120 h [1] of 3.97 µM, a selectivity ratio [6] of 18 and an IC50 [7] of 707 nM. The EC50 [9] was 216 nM.

With `Cc1cc(/C=C/C#N)cc(C)c1Oc1nc(Nc2ccc(CN3CCNCC3)cc2)nc2sccc12` the CC50 at 120 h [1] was 4.03 µM, the selectivity ratio [6] was 94 and the IC50 [7] was 151 nM. For the same compound, the EC50 [9] was 42 nM.

Compound `Cc1cc(/C=C/C#N)cc(C)c1Oc1nc(Nc2ccc(N3CCNCC3)cc2)nc2sccc12` has a CC50 at 120 h [1] of 4.74 µM, a selectivity ratio [6] of 8 and an IC50 [7] of 849 nM. It also gave an EC50 [9] of 584 nM.

With `Cc1cc(/C=C/C#N)cc(C)c1Oc1nc(Nc2ccc(N3CCN(S(N)(=O)=O)CC3)cc2)nc2sccc12` the CC50 at 120 h [1] was greater than 223 µM, the EC50 [3] was 1.36 µM and the selectivity ratio [6] was greater than 7790. For the same compound, the IC50 [7] was 713 nM, the EC50 [8] was 196 µM and the EC50 [9] was 28 nM.

Compound `Cc1cc(/C=C/C#N)cc(C)c1Oc1nc(Nc2ccc(CN3CCN(S(C)(=O)=O)CC3)cc2)nc2sccc12` has a CC50 at 120 h [1] of 131 µM, an EC50 [3] of 1.27 µM and a selectivity ratio [6] of 3560. It also gave an IC50 [7] of 103 nM, an EC50 [8] of 18.8 µM and an EC50 [9] of 36 nM.

Work on `Cc1cc(/C=C/C#N)cc(C)c1Oc1nc(Nc2ccc(N3CCCC(NS(N)(=O)=O)C3)cc2)nc2sccc12` (stereo not given) yielded a CC50 at 120 h [1] greater than 218 µM, an EC50 [3] of 7.53 µM and a selectivity ratio [6] greater than 1730. For the same compound, the IC50 [7] was 4790 nM, the EC50 [8] was greater than 218 µM and the EC50 [9] was 126 nM.

With `Cc1cc(/C=C/C#N)cc(C)c1Oc1nc(Nc2ccc(N3CCNCC3)cc2)nc2ccsc12` the CC50 at 120 h [1] was 5.73 µM, the selectivity ratio [6] was 15 and the IC50 [7] was 945 nM. It also gave an EC50 [9] of 387 nM.

`Cc1cc(/C=C/C#N)cc(C)c1Oc1nc(Nc2ccc(N3CCCC(NS(C)(=O)=O)C3)cc2)nc2ccsc12` (stereo not given) showed a CC50 at 120 h [1] greater than 217 µM, an EC50 [3] of 43.4 µM and a selectivity ratio [6] greater than 434. It also gave an IC50 [7] of 775 nM, an EC50 [8] greater than 217 µM and an EC50 [9] of 450 nM.

With `Cc1cc(/C=C/C#N)cc(C)c1Oc1nc(Nc2ccc(N3CCCC(N)C3)cc2)nc2ccsc12` (stereo not given) the CC50 at 120 h [1] was 3.82 µM, the selectivity ratio [6] was 5 and the IC50 [7] was 1580 nM. The EC50 [9] was 815 nM.

Compound `O=C1Nc2ccc(Cl)cc2[C@@](C#CC2CC2)(C(F)(F)F)O1` [EFAVIRENZ] has a CC50 at 120 h [1] greater than 6.33 µM, an EC50 [3] of 0.005 µM and an EC50 [8] of 0.335 µM. For the same compound, the EC50 [9] was 28 nM.

Compound `Cc1cc(C#N)cc(C)c1Oc1nc(Nc2ccc(C#N)cc2)nc(N)c1Br` [ETRAVIRINE] has a CC50 at 120 h [1] greater than 4.59 µM, a solubility [2] of less than 1 µg/mL and an EC50 [3] of 0.015 µM. It also gave a solubility [4] of less than 1 µg/mL and an EC50 [8] of 0.06 µM.

For `Cc1ccnc2c1NC(=O)c1cccnc1N2C1CC1` [NEVIRAPINE], the CC50 at 120 h [1] was greater than 15 µM, the EC50 [3] was 5.05 µM and the EC50 [8] was greater than 15 µM. It also gave an EC50 [9] of 150 nM.
